Data set [1] concerns LNCaP. The experiment in a line: In vitro concentration required to kill 50% of LNCaP human prostate cancer cell line. It counts as functional, cell-based. In a few lines:
(§1)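 Cell-kill assay in culture. LNCaP is a PSA-secreting human prostate cancer line. Colo320 is a PSA-nonsecreting human colorectal carcinoma line, used as the non-PSA control. EC50 is the compound dose that kills 50% of the tumor cells.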

Another data set has as its system COLO 320. The experiment in a line: In vitro concentration required to kill 50% of COLO 320 human colorectal carcinoma cell line. It counts as functional, cell-based. In a few lines:
as §1

The next data set relates to PSA. The experiment in a line: Time required for PSA to hydrolyze 50% compound at a molar ratio of 1:100. The format is ADME. As to conditions: PSA (enzyme). In outline:
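Conjugate and purified human PSA were mixed at a 100:1 molar ratio (substrate:enzyme) in 50 mM Tris·HCl and 140 mM NaCl, pH 7.4. Samples were incubated at 37 °C for 0, 30, 60, 120, 180 or 240 min. T1/2 is the time to 50% cleavage.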

In data set [2] the test system is Mus musculus. In words: Maximum nonlethal drug dose administered intraperitoneally to non tumor bearing nude mice. The format is functional. In outline: (§2)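 Nontumor-bearing nude mice were dosed intraperitoneally once daily for 5 consecutive days. MTD is the maximum dose that could be given on this schedule without lethality. P values are reported.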
For data set [3], the system named is LNCaP. In words: Percent tumor weight reduction after intraperitoneal injection of conjugate dose to nude mice bearing LNCaP tumor xenografts. It counts as functional, Mus musculus. In a few lines: (§3)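 Nude mice bearing human prostate LNCaP (PSA-secreting) xenografts were given the conjugate intraperitoneally for 5 consecutive days and followed over six weeks. Serum PSA, tumor weight and body weight were measured at study end. Results are percent relative to vehicle-treated controls, with P values.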

The nature of data set [4]: Percent PSA reduction after intraperitoneal injection of conjugate dose to nude mice bearing LNCaP tumor xenografts. The format is functional, Mus musculus. In outline:
as §3

The test system of the next data set is T47D. The experiment in a line: In vitro concentration required to kill 50% of T47D human breast ductal carcinoma cell line. The format is functional, cell-based. In outline: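 T47D is a PSA-nonsecreting human breast ductal carcinoma line, used as a control for PSA-secreting LNCaP cells. Compounds were tested in cell culture. EC50 is the dose that kills 50% of the tumor cells.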

The test system of data set [5] is Mus musculus. In words: Intraperitoneal dose administered to non tumor bearing nude mice. The format is functional. In outline: as §2

Each structure is given as a SMILES string. Counter-ions that a name gives are not always drawn.

As for `CC[C@]1(O)C[C@@H]2CN(CCc3c([nH]c4ccccc34)[C@@](C(=O)OC)(c3cc4c(cc3OC)N(C)C3C45CCN4CC=C[C@](CC)(C45)[C@@H](OC(=O)CN)[C@]3(O)C(=O)OC)C2)C1` (some centres not stated), the results for the EC50 in the data set with LNCaP [1] and with COLO 320 were 300 nM and 1800 nM, respectively.

`CC[C@]1(O)C[C@@H]2CN(CCc3c([nH]c4ccccc34)[C@@](C(=O)OC)(c3cc4c(cc3OC)N(C)[C@H]3[C@@](O)(C(=O)OC)[C@H](OC(C)=O)[C@]5(CC)C=CCN6CC[C@]43[C@@H]65)C2)C1` [VINBLASTINE SULFATE] yielded an EC50 with LNCaP [1] of 500 nM.

With `CC[C@]1(O)C[C@@H]2CN(CCc3c([nH]c4ccccc34)[C@@](C(=O)OC)(c3cc4c(cc3OC)N(C)C3C45CCN4CC=C[C@](CC)(C45)[C@@H](OC(=O)[C@H](CC(C)C)NC(=O)[C@H](CO)NC(=O)[C@H](CCC(N)=O)NC(=O)C(NC(=O)[C@H](CO)NC(=O)[C@H](CO)NC(=O)[C@H]4CC(O)CN4C(C)=O)C4CCCCC4)[C@]3(O)C(=O)OC)C2)C1.O=C(O)C(F)(F)F` (some centres not stated), the EC50 with LNCaP [1] turned out to be 40000 nM; in the data set on COLO 320, 87000 nM. For the same compound, in the data set on PSA, the half-life came out at 35 min.

With `CC[C@]1(O)C[C@@H]2CN(CCc3c([nH]c4ccccc34)[C@@](C(=O)OC)(c3cc4c(cc3OC)N(C)C3C45CCN4CC=C[C@](CC)(C45)[C@@H](O)[C@]3(O)C(=O)OC)C2)C1` (some centres not stated), the EC50 came to 100 nM in the data set on LNCaP [1], 200 nM with COLO 320 and 150 nM in the data set on T47D. Besides, the MTD with Mus musculus [2] came to 0.26 µM/kg. Moreover, the Weight reduction in the data set with LNCaP [3] came to 16%. Moreover, the Reduction in data set [4] is recorded as 14%. The compound also showed a Dose in the data set with Mus musculus [5] of 0.26 µM/kg.

Turning to `CC[C@]1(O)C[C@@H]2CN(CCc3c([nH]c4ccccc34)[C@@](C(=O)OC)(c3cc4c(cc3OC)N(C)C3C45CCN4CC=C[C@](CC)(C45)[C@@H](OC(=O)C4CCCN4)[C@]3(O)C(=O)OC)C2)C1.O=C(O)C(F)(F)F` (some centres not stated), the EC50 with LNCaP [1] turned out to be 1000 nM; in the data set with COLO 320, 3000 nM; with T47D it was 1600 nM. Also, the MTD with Mus musculus [2] is 4.6 µM/kg. Further, in the data set with LNCaP [3], the Weight reduction is given as 60%. The same compound came in with a Reduction in data set [4] of 33%. This compound registered a Dose in the data set with Mus musculus [5] of 4.6 µM/kg.

On to `CC[C@]1(O)C[C@@H]2CN(CCc3c([nH]c4ccccc34)[C@@](C(=O)OC)(c3cc4c(cc3OC)N(C)C3C45CCN4CC=C[C@](CC)(C45)[C@@H](OC(=O)[C@@H](N)CC(C)C)[C@]3(O)C(=O)OC)C2)C1` (some centres not stated), for which the EC50 amounted to 4000 nM in the data set with LNCaP [1] and 6000 nM in the data set with COLO 320.

As usually defined, the EC50 is the midpoint of the concentration-response curve. One may read the half-life as the time needed for the level to fall by half in the phase considered.
